ChEMBL document CHEMBL1177791, “Discovery of piperidin-4-yl-aminopyrimidines as HIV-1 reverse transcriptase inhibitors. N-benzyl derivatives with broad potency against resistant mutant viruses” (Bioorg Med Chem Lett, 2010)

Tests used:
[1] = biological target: Human immunodeficiency virus type 1 reverse transcriptase (Human immunodeficiency virus 1, UniProt Q72547, Y188L); experiment: Inhibition of HIV1 reverse transcriptase Y188L mutant by SPA heteropolymeric assay
How it was run: (§1)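 Recombinant mutant RT, heteropolymeric assay of RNA-dependent DNA polymerase activity. Uses a biotinylated primer oligonucleotide and tritiated dNTP substrate. Newly synthesized DNA is captured via the biotinylated primer on streptavidin-coated scintillation proximity beads and counted. Reported as IC50.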

[2] = biological target: Human immunodeficiency virus type 1 reverse transcriptase (Human immunodeficiency virus 1, UniProt Q72547); experiment: Inhibition of wild type HIV1 reverse transcriptase by SPA heteropolymeric assay
How it was run: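 Recombinant RT, heteropolymeric assay of RNA-dependent DNA polymerase activity with biotinylated primer oligonucleotide and tritiated dNTP substrate; new DNA quantified by capturing biotinylated primer on streptavidin-coated SPA beads; IC50 reported.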

[3] = biological target: Human immunodeficiency virus type 1 reverse transcriptase (Human immunodeficiency virus 1, UniProt Q72547, K103N/Y181C); experiment: Inhibition of HIV1 reverse transcriptase K103N/Y181C double mutant by SPA heteropolymeric assay; how it was run: as §1
[4] = tested on: Human immunodeficiency virus 1; experiment: Antiviral activity against HIV1 expressing reverse transcriptase K103N/Y181C double mutant infected in human MT4 cells assessed as reduction in virus-induced cytopathic effect; format: functional, organism-based; settings: Human immunodeficiency virus 1, MT4
How it was run: (§2)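 Compound incubated with HIV-1-infected MT4 cells in medium containing 10% fetal bovine serum. Read-out was reduction of viral cytopathic effect on the cells, reported as EC50.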

[5] = tested on: Human immunodeficiency virus 1; experiment: Antiviral activity against HIV1 expressing reverse transcriptase Y188L mutant infected in human MT4 cells assessed as reduction in virus-induced cytopathic effect; format: functional, organism-based; settings: Human immunodeficiency virus 1, MT4; how it was run: as §2
[6] = tested on: Human immunodeficiency virus 1; experiment: Antiviral activity against HIV1 infected in human MT4 cells assessed as reduction in virus-induced cytopathic effect; format: functional, organism-based; settings: Human immunodeficiency virus 1, MT4
[7] = tested on: Human immunodeficiency virus 1; experiment: Antiviral activity against HIV1 expressing reverse transcriptase V106A mutant infected in human MT4 cells assessed as reduction in virus-induced cytopathic effect; format: functional, organism-based; settings: Human immunodeficiency virus 1, MT4; how it was run: as §2
[8] = tested on: Human immunodeficiency virus 1; experiment: Antiviral activity against wild type HIV1 infected in human MT4 cells assessed as reduction in virus-induced cytopathic effect in presence of 40 % human serum; format: functional, organism-based; settings: Human immunodeficiency virus 1, MT4
[9] = tested on: Human immunodeficiency virus 1; experiment: Antiviral activity against HIV1 expressing reverse transcriptase G190A mutant infected in human MT4 cells assessed as reduction in virus-induced cytopathic effect; format: functional, organism-based; settings: Human immunodeficiency virus 1, MT4; how it was run: as §2
[10] = tested on: Human immunodeficiency virus 1; experiment: Antiviral activity against wild type HIV1 infected in human MT4 cells assessed as reduction in virus-induced cytopathic effect in presence of 10 % fetal bovine serum; format: functional, organism-based; settings: Human immunodeficiency virus 1, MT4
[11] = tested on: Human immunodeficiency virus 1; experiment: Antiviral activity against HIV1 expressing reverse transcriptase K103N/L100I double mutant infected in human MT4 cells assessed as reduction in virus-induced cytopathic effect; format: functional, organism-based; settings: Human immunodeficiency virus 1, MT4; how it was run: as §2

Cc1cc(C#N)cc(C)c1Oc1nc(NC2CCN(Cc3ccc(C#N)cc3)CC2)ncc1Br
IC50 [1]: 41 nM
IC50 [2]: 21 nM
IC50 [3]: 18 nM

Cc1cc(C#N)cc(C)c1Oc1ccnc(NC2CCN(Cc3ccc(S(C)(=O)=O)cc3)CC2)n1
IC50 [4]: 20.2 nM
IC50 [1]: 72 nM
IC50 [2]: 34 nM
IC50 [3]: 50 nM
IC50 [5]: 16.9 nM

Cc1cc(C#N)cc(C)c1Oc1nc(NC2CCN(Cc3ccc(C(N)=O)cc3Cl)CC2)ncc1Br
IC50 [4]: 52.7 nM
IC50 [1]: 519 nM
IC50 [2]: 131 nM
IC50 [6]: 41.5 nM
IC50 [3]: 69 nM
IC50 [5]: 30.2 nM

Cc1cc(C#N)cc(C)c1Oc1nc(NC2CCN(Cc3ccc(S(C)(=O)=O)cc3Cl)CC2)ncc1Br
IC50 [7]: 2 nM
IC50 [8]: 48.7 nM
IC50 [4]: 7.3 nM
IC50 [9]: 1.8 nM
IC50 [1]: 216 nM
IC50 [2]: 45 nM
IC50 [6]: 6.1 nM
IC50 [3]: 28 nM
IC50 [5]: 2.8 nM
IC50 [10]: 6.1 nM
IC50 [11]: 5.9 nM

Cc1cc(C#N)cc(C)c1Oc1ccnc(NC2CCN(Cc3ccc(S(N)(=O)=O)cc3Cl)CC2)n1
IC50 [4]: 21.4 nM
IC50 [1]: 105 nM
IC50 [2]: 84 nM
IC50 [6]: 4.4 nM
IC50 [3]: 25 nM
IC50 [5]: 1.4 nM

Cc1cc(C#N)cc(C)c1Oc1nc(NC2CCN(Cc3ccc(Cl)cc3)CC2)ncc1Br
IC50 [1]: 793 nM
IC50 [2]: 152 nM
IC50 [3]: 129 nM

Cc1cc(C#N)cc(C)c1Oc1nc(NC2CCN(Cc3ccccc3)CC2)ncc1Br
IC50 [4]: > 100 nM
IC50 [1]: 70 nM
IC50 [2]: 19 nM
IC50 [6]: 6.5 nM
IC50 [3]: 15 nM
IC50 [5]: 9.1 nM

Cc1cc(C#N)cc(C)c1Oc1nc(NC2CCN(Cc3ccccc3C#N)CC2)ncc1Br
IC50 [1]: 43 nM
IC50 [2]: 29 nM
IC50 [3]: 62 nM

Cc1cc(C#N)cc(C)c1Oc1nc(NC2CCN(Cc3ccc(S(C)(=O)=O)cc3)CC2)ncc1Br
IC50 [4]: 35.7 nM
IC50 [1]: 28 nM
IC50 [2]: 28 nM
IC50 [6]: 5.2 nM
IC50 [3]: 14 nM
IC50 [5]: < 1.2 nM

Cc1cc(C#N)cc(C)c1Oc1ccnc(NC2CCN(Cc3ccc(S(C)(=O)=O)cc3Cl)CC2)n1
IC50 [4]: 67.2 nM
IC50 [1]: 263 nM
IC50 [2]: 22 nM
IC50 [6]: 24.6 nM
IC50 [3]: 30 nM
IC50 [5]: 46.5 nM

Cc1cc(C#N)cc(C)c1Oc1nc(NC2CCN(Cc3cccc(C#N)c3)CC2)ncc1Br
IC50 [1]: 37 nM
IC50 [2]: 23 nM
IC50 [3]: 27 nM

Cc1cc(C#N)cc(C)c1Oc1nc(NC2CCN(c3ccccc3)C2)ncc1Br (centres undefined)
IC50 [1]: 718 nM
IC50 [2]: 67 nM
IC50 [3]: > 1000 nM

Cc1cc(C#N)cc(C)c1Oc1ccnc(NC2CCN(Cc3ccccc3)CC2)n1
IC50 [4]: > 100 nM
IC50 [1]: 372 nM
IC50 [2]: 87 nM
IC50 [6]: 3.3 nM
IC50 [3]: 216 nM
IC50 [5]: 43.6 nM

Cc1cc(C#N)cc(C)c1Oc1ccnc(NCCC(=O)Nc2ccc(S(N)(=O)=O)cc2Cl)n1
IC50 [1]: > 10000 nM
IC50 [2]: 900 nM
IC50 [3]: > 1000 nM

Cc1cc(C#N)cc(C)c1Oc1nc(NC2CCN(Cc3ccc(S(N)(=O)=O)cc3Cl)CC2)ncc1Br
IC50 [7]: 2.3 nM
IC50 [8]: 61.5 nM
IC50 [4]: 18.9 nM
IC50 [9]: 6 nM
IC50 [1]: 208 nM
IC50 [2]: 90 nM
IC50 [6]: 9.9 nM
IC50 [3]: 21 nM
IC50 [5]: 3.2 nM
IC50 [10]: 9.9 nM
IC50 [11]: 9.1 nM

Cc1cc(C#N)cc(C)c1Oc1nc(NC2CCN(Cc3ccc(C#N)cc3Cl)CC2)ncc1Br
IC50 [4]: 67.4 nM
IC50 [2]: 146 nM
IC50 [6]: 17.6 nM
IC50 [3]: 159 nM
IC50 [5]: 11.6 nM

Cc1cc(C#N)cc(C)c1Oc1nc(NC2CCN(Cc3cccc(Cl)c3)CC2)ncc1Br
IC50 [2]: 241 nM
IC50 [3]: 229 nM

Cc1cc(C#N)cc(C)c1Oc1nc(NC2CCN(c3ccccc3)CC2)ncc1Br
IC50 [1]: 334 nM
IC50 [2]: 192 nM
IC50 [3]: 112 nM

Cc1cc(C#N)cc(C)c1Oc1nc(NC2CCN(Cc3ccc(C(=O)O)cc3Cl)CC2)ncc1Br
IC50 [4]: 74.2 nM
IC50 [1]: 86 nM
IC50 [2]: 32 nM
IC50 [6]: 3.9 nM
IC50 [3]: 28 nM

O=C1Nc2ccc(Cl)cc2[C@@](C#CC2CC2)(C(F)(F)F)O1 [EFAVIRENZ]
IC50 [7]: 5.7 nM
IC50 [9]: 6 nM
IC50 [5]: > 1000 nM
IC50 [11]: > 500 nM

Cc1cc(C#N)cc(C)c1Oc1nc(Nc2ccc(C#N)cc2)nc(N)c1Br [ETRAVIRINE]
IC50 [8]: 25.9 nM
IC50 [9]: 1.1 nM
IC50 [5]: 3.1 nM
IC50 [11]: 9.5 nM
